Among the data in ChEMBL document CHEMBL1158372, “Design, synthesis, and biological evaluation of novel triazole derivatives as inhibitors of cytochrome P450 14alpha-demethylase” (2009) are MIC80 values, retold here.

Structures are written as SMILES. ≈ marks a conversion by molar mass, not a printed value.

Common to all, as to format: functional
In assay [1] the test system is Candida albicans. The assay is described as follows: Antifungal activity against Candida albicans ATCC 76615 after 24 hrs by micro-broth dilution method. As to conditions: ATCC 76615, 24 h. In short, it runs like this: (§1)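 NCCLS (M27-A2) broth microdilution in 96-well format. Compounds in DMSO, serially diluted in growth medium, inoculated, incubated at 35 °C, and read at 24 h (C. albicans ATCC76615) or 72 h (Cry. neoformans ATCC32609). MIC80 is the first well with about 80% less growth than the drug-free well. Three independent runs per agent; the mean of replicates is reported.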
(Dilution methods test growth across graded concentrations, often in twofold steps.)

The subject of assay [2] is Cryptococcus neoformans. The assay is described as follows: Antifungal activity against Cryptococcus neoformans ATCC 32609 after 72 hrs by micro-broth dilution method. As to conditions: ATCC 32609, 72 h. In short, it runs like this: as §1
Assay [3] relates to Candida parapsilosis. The experiment in a line: Antifungal activity against Candida parapsilosis by micro-broth dilution method. Particulars: Lodderomyces parapsilosis. In short, it runs like this: (§2)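 Broth microdilution in 96-well plates following the NCCLS method. DMSO solutions of test agents were serially diluted in growth medium, inoculated, and incubated at 35 °C. MIC80 is the first well showing roughly 80% growth reduction versus the drug-free control. C. albicans ATCC76615 and Cry. neoformans ATCC32609 served as quality-control strains. Each test was done three times; the mean of replicates is reported.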

Assay [4] deals with Candida tropicalis. The assay is described as follows: Antifungal activity against Candida tropicalis by micro-broth dilution method. In short, it runs like this:
as §2

Assay [5] deals with Trichophyton rubrum. The experiment in a line: Antifungal activity against Trichophyton rubrum by micro-broth dilution method. In short, it runs like this:
as §2

The test system of assay [6] is Pichia kudriavzevii. The assay is described as follows: Antifungal activity against Candida krusei by micro-broth dilution method. In short, it runs like this:
as §2

The subject of assay [7] is Nannizzia gypsea. The experiment in a line: Antifungal activity against Microsporum gypseum by micro-broth dilution method. In short, it runs like this:
as §2

Assay [8] has as its system Aspergillus fumigatus. The experiment in a line: Antifungal activity against Aspergillus fumigatus by micro-broth dilution method. In short, it runs like this:
as §2

Take `C=CCN(Cc1ccc(C(=O)OCC)cc1)CC(O)(Cn1cncn1)c1ccc(F)cc1F` (centres undefined): the MIC80 (commonly an inhibitory concentration at the 80% level, which refers to growth in some studies and to a panel of isolates in others) in assay [1] was found to be 0.0039 µg/mL (≈ 0.00854 µM); in assay [2], 1 µg/mL (≈ 2.19 µM); in assay [3], 1 µg/mL (≈ 2.19 µM); in assay [4], 0.25 µg/mL (≈ 0.548 µM); in assay [5], 0.25 µg/mL (≈ 0.548 µM); in assay [6], 0.0625 µg/mL (≈ 0.137 µM). In addition, the MIC80 in assay [7] was 0.25 µg/mL (≈ 0.548 µM); in assay [8], greater than 64 µg/mL.
Consider `C=CCN(Cc1ccccc1F)CC(O)(Cn1cncn1)c1ccc(F)cc1F` (centres undefined), for which the MIC80 was determined as 0.0039 µg/mL (≈ 0.00969 µM) in assay [1]; 0.0625 µg/mL (≈ 0.155 µM) in assay [2]; 0.0156 µg/mL (≈ 0.0388 µM) in assay [3]; 0.0625 µg/mL (≈ 0.155 µM) in assay [4]; 0.25 µg/mL (≈ 0.621 µM) in assay [5]; 0.0156 µg/mL (≈ 0.0388 µM) in assay [6]. For the same compound, the MIC80 in assay [7] was 0.0039 µg/mL (≈ 0.00969 µM); in assay [8], greater than 64 µg/mL.
Take `C[C@@H]1[C@H](O)[C@@H](C)/C=C/C=C/C=C/C=C/C=C/C=C/C=C/[C@H](O[C@@H]2O[C@H](C)[C@@H](O)[C@H](N)[C@@H]2O)C[C@@H]2O[C@](O)(C[C@@H](O)C[C@@H](O)[C@H](O)CC[C@@H](O)C[C@@H](O)CC(=O)O[C@H]1C)C[C@H](O)[C@H]2C(=O)O` [AMPHOTERICIN B]: the MIC80 in assay [1], in assay [2], in assay [3], in assay [4], in assay [5] and in assay [6] was 2 µg/mL (≈ 2.16 µM) each time. Moreover, the figures for the MIC80 in assay [7] and in assay [8] were 2 µg/mL (≈ 2.16 µM) and 64 µg/mL (≈ 69.3 µM), respectively.
On to `OC(Cn1cncn1)(Cn1cncn1)c1ccc(F)cc1F` [FLUCONAZOLE], for which the MIC80 in assay [1] came out at 0.5 µg/mL (≈ 1.63 µM); in assay [2] it was 1 µg/mL (≈ 3.27 µM); in assay [3] it was 1 µg/mL (≈ 3.27 µM); in assay [4], 1 µg/mL (≈ 3.27 µM); in assay [5], 4 µg/mL (≈ 13.1 µM); in assay [6] it was 4 µg/mL (≈ 13.1 µM). Besides, the values for the MIC80 in assay [7] and in assay [8] were 0.25 µg/mL (≈ 0.816 µM) and greater than 64 µg/mL, respectively.
Turning to `CCC(C)n1ncn(-c2ccc(N3CCN(c4ccc(OCC5COC(Cn6cncn6)(c6ccc(Cl)cc6Cl)O5)cc4)CC3)cc2)c1=O` (centres undefined) [ITRACONAZOLE], the MIC80 in assay [1] came to 0.0625 µg/mL (≈ 0.0886 µM); in assay [2], 0.125 µg/mL (≈ 0.177 µM); in assay [3] it was 0.125 µg/mL (≈ 0.177 µM); in assay [4], 0.125 µg/mL (≈ 0.177 µM); in assay [5], 0.125 µg/mL (≈ 0.177 µM); in assay [6], 0.5 µg/mL (≈ 0.709 µM). Besides, the MIC80 in assay [7] is 0.0625 µg/mL (≈ 0.0886 µM); in assay [8], 0.5 µg/mL (≈ 0.709 µM).
For the compound `CC(=O)N1CCN(c2ccc(OCC3COC(Cn4ccnc4)(c4ccc(Cl)cc4Cl)O3)cc2)CC1` (centres undefined) [KETOCONAZOLE], the MIC80 turned out to be 0.0156 µg/mL (≈ 0.0294 µM) in assay [1]; 0.0625 µg/mL (≈ 0.118 µM) in assay [2]; 0.0625 µg/mL (≈ 0.118 µM) in assay [3]; 0.0625 µg/mL (≈ 0.118 µM) in assay [4]; 0.0625 µg/mL (≈ 0.118 µM) in assay [5]; 0.25 µg/mL (≈ 0.47 µM) in assay [6]. For the same compound, the MIC80 is 0.0156 µg/mL (≈ 0.0294 µM) in assay [7] and 1 µg/mL (≈ 1.88 µM) in assay [8].
With `CN(C/C=C/C#CC(C)(C)C)Cc1cccc2ccccc12` [TERBINAFINE], the MIC80 came out at 4 µg/mL (≈ 13.7 µM) in assay [1]; 1 µg/mL (≈ 3.43 µM) in assay [2]; 0.25 µg/mL (≈ 0.858 µM) in assay [3]; 0.0625 µg/mL (≈ 0.214 µM) in assay [4]; 0.0625 µg/mL (≈ 0.214 µM) in assay [5]; 16 µg/mL (≈ 54.9 µM) in assay [6]. For the same compound, the figures for the MIC80 in assay [7] and in assay [8] were 4 µg/mL (≈ 13.7 µM) and 0.0625 µg/mL (≈ 0.214 µM), respectively.
With `C[C@@H](c1ncncc1F)[C@](O)(Cn1cncn1)c1ccc(F)cc1F` [VORICONAZOLE], the MIC80 came to 0.0156 µg/mL (≈ 0.0447 µM) in assay [1]; 0.0156 µg/mL (≈ 0.0447 µM) in assay [2]; 0.0039 µg/mL (≈ 0.0112 µM) in assay [3]; 0.0039 µg/mL (≈ 0.0112 µM) in assay [4]; 0.0625 µg/mL (≈ 0.179 µM) in assay [5]; 0.0625 µg/mL (≈ 0.179 µM) in assay [6]. Further, the MIC80 turned out to be 0.0039 µg/mL (≈ 0.0112 µM) in assay [7] and 0.25 µg/mL (≈ 0.716 µM) in assay [8].
